Published values from different studies.
Protocols differ between the studies behind these lines.
VIPR1: Vasoactive intestinal polypeptide receptor 1 (VIPR1, Homo sapiens, UniProt P32241)
SULT1B1: Sulfotransferase 1B1 (SULT1B1, Homo sapiens, UniProt O43704)

O=C(Nc1cccnn1)N1CCN([C@@H]2CCOc3cc(C(F)(F)F)ccc32)CC1 — inhibition (VIPR1; cell-free assay; 20 µM): -11%
Oc1c(Br)cc(Br)cc1Oc1ccc(Br)cc1Br — Km (SULT1B1; enzyme activity, substrate): 0.172 µM
CN(C)C(=O)COC(=O)Cc1ccc(OC(=O)c2ccc(NC(=N)N)cc2)cc1 — inhibition (Dipeptidyl peptidase 3 (DPP3, Homo sapiens, UniProt Q9NY33); enzyme activity, inhibitor; 10 µM): 8%
COc1ncccc1-c1cnn2ccc(N3CCN(C(=O)OC(C)C)CC3)nc12 — remaining binding (Bone morphogenetic protein receptor type-1B (BMPR1B, Homo sapiens, UniProt O00238); binding, competition with immobilised ligand; 1 µM): 100%
O=[N+]([O-])c1cc[n+]([O-])c2ccccc12 — remaining activity (TcPGFS (Trypanosoma cruzi, UniProt Q8I6L9); enzyme activity, inhibitor; 200 µM): 76%
N=C(N)c1ccc2cc(OC(=O)c3ccc(N=C(N)N)cc3)ccc2c1 — inhibition (Cathepsin S (CTSS, Homo sapiens, UniProt P25774); enzyme activity, inhibitor; 10 µM): 8%
Nc1ncc(-c2nc(N3CCOCC3)nc(N3CCOCC3)n2)c(C(F)F)n1 — remaining binding (Uncharacterized serine/threonine-protein kinase SBK3 (SBK3, Homo sapiens, UniProt P0C264); binding, competition with immobilised ligand; 10 µM): 85%
COc1cc(Br)cc(Br)c1Oc1cc(Br)cc(Br)c1O — Km (SULT1B1; enzyme activity, substrate): 24.9 µM
O=C(Nc1cccnc1)N1CCC(Cc2cccc(Oc3ccc(C(F)(F)F)cn3)c2)CC1 — kinact/KI (Fatty-acid amide hydrolase 1 (Faah, Rattus norvegicus, UniProt P97612); enzyme activity, inhibitor): 3900 M⁻¹ s⁻¹
CCN(CC)CCCC[C@H](NC(=O)[C@H](CC(C)C)NC(=O)[C@H](C)NC(=O)[C@H](Cc1ccccc1)NC(=O)c1ccc(C(C)(C)C)cc1)C(=O)N[C@@H](CO)C(=O)OC — remaining binding (VIPR1; ligand displacement, radioligand; 10 µM): 110%
CN1CCN(c2cc(-c3ccncc3)c(-c3ccc4ccccc4c3)nn2)CC1 — activation (Prokineticin receptor 1 (PROKR1, Homo sapiens, UniProt Q8TCW9); calcium signal, agonist; PK-1; 12.5 µM): -0.3%
Cc1nn(C)cc1-c1nc2c(N3CCN(Cc4ccc(Cl)cc4)CC3)c(Cl)cnc2[nH]1 — remaining binding (Wee1-like protein kinase 2 (WEE2, Homo sapiens, UniProt P0C1S8); binding, competition with immobilised ligand; 1 µM): 99%
